According to ChEMBL document CHEMBL3407394, “Synthesis and in vitro anticancer activity evaluation of novel bioreversible phosphate inositol derivatives” (Eur J Med Chem, 2015):

Assays:
[1] = test system: A549; assay: Cytotoxicity against human A549 cells assessed as growth inhibition at 10 ug/ml after 72 hrs by MTT assay; type: functional; conditions: A549, 72 h, read-out: GI
Outline: (§1)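 Single-concentration screen in A549, HeLa or MDA-MB-231 cells cultured in DMEM, 10% FBS, 1% penicillin/streptomycin. About 1000 cells/well were preincubated 12 h, and compound diluted in DMEM to the final well concentration (0.5% DMSO) for 72 h at 37 °C, 5% CO2. Readout was MTT 4 h, DMSO-solubilized formazan, OD570, with inhibition relative to DMSO vehicle. Cisplatin in 1% NaCl (pH 7) served as positive control.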

[2] = test system: HeLa; assay: Cytotoxicity against human HeLa cells assessed as growth inhibition at 10 ug/ml after 72 hrs by MTT assay; type: functional; conditions: read-out: GI; outline: as §1
[3] = test system: MDA-MB-231; assay: Cytotoxicity against human MDA-MB-231 cells assessed as growth inhibition at 10 ug/ml after 72 hrs by MTT assay; type: functional; conditions: MDA-MB-231, 72 h, read-out: GI; outline: as §1
[4] = Cytotoxicity against human MCF10A cells assessed as growth inhibition at 10 ug/ml after 72 hrs by MTT assay; type: cell-based, MCF-10A; conditions: read-out: GI
Outline: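 MCF10A cells in DMEM/F12 plus 5% horse serum, about 1000 per well, were incubated 12 h, then treated at one final well concentration diluted in DMEM (0.5% DMSO) for 72 h, 37 °C, 5% CO2. Viability was by MTT: 4 h in fresh medium, formazan dissolved in DMSO, absorbance at 570 nm, normalized to vehicle controls. Cisplatin in 1% NaCl, pH 7, was the positive control.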

[5] = test system: A549; assay: Cytotoxicity against human A549 cells assessed as growth inhibition after 72 hrs by MTT assay; type: functional, cell-based; conditions: A549, 72 h
Outline: (§2)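 A549, HeLa and MDA-MB-231 cells were grown in DMEM with 10% FBS and 1% penicillin/streptomycin. About 1000 cells/well were seeded and left 12 h, then exposed to a dilution series in DMSO (final 0.5% DMSO) for 72 h at 37 °C, 5% CO2. MTT in fresh medium was added for 4 h, formazan dissolved in DMSO, and OD570 read. Viability was normalized to vehicle, and IC50 taken by linear regression of concentration-response curves.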

[6] = test system: HeLa; assay: Cytotoxicity against human HeLa cells assessed as growth inhibition after 72 hrs by MTT assay; type: functional, cell-based; outline: as §2
[7] = test system: MDA-MB-231; assay: Cytotoxicity against human MDA-MB-231 cells assessed as growth inhibition after 72 hrs by MTT assay; type: functional, cell-based; conditions: MDA-MB-231, 72 h; outline: as §2
[8] = Cytotoxicity against human MCF10A cells assessed as growth inhibition after 72 hrs by MTT assay; type: cell-based; conditions: MCF-10A
Outline: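 MCF10A non-cancerous cells were maintained in DMEM/F12 with 5% horse serum. About 1000 cells/well were seeded and attached for 12 h, then dosed over a dilution series (DMSO vehicle, final 0.5%) for 72 h at 37 °C, 5% CO2. MTT in fresh medium ran 4 h, formazan was dissolved in DMSO and OD570 measured. Viability was relative to vehicle-treated cells, and IC50 came from linear regression of concentration-response curves.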

| Structure (SMILES) | inhibition of growth at 10 µg/mL [1] [%] | inhibition of growth at 10 µg/mL [2] [%] | inhibition of growth at 10 µg/mL [3] [%] | inhibition at 72 h, 10 ug/ml [4] [%] | IC50 [5] [µM] | IC50 [6] [µM] | IC50 [7] [µM] | IC50 [8] [µM] |
| --- | --- | --- | --- | --- | --- | --- | --- | --- |
| C#CCO[C@@H]1[C@@H](OCc2ccccc2)[C@H](OP(=O)(OCc2ccc(OC(C)=O)cc2)OCc2ccc(OC(C)=O)cc2)[C@H](OP(=O)(OCc2ccc(OC(C)=O)cc2)OCc2ccc(OC(C)=O)cc2)[C@H](OP(=O)(OCc2ccc(OC(C)=O)cc2)OCc2ccc(OC(C)=O)cc2)[C@H]1OCc1ccccc1 | 2.5 | 100 | 88.1 | 15.4 | > 30 | 19 | > 30 | > 30 |
| CC(=O)Oc1ccc(COP(=O)(OCc2ccc(OC(C)=O)cc2)O[C@@H]2[C@@H](OCc3ccccc3)[C@H](OP(=O)(OCc3ccc(OC(C)=O)cc3)OCc3ccc(OC(C)=O)cc3)[C@H](OCc3ccccc3)[C@H](OCc3ccccc3)[C@H]2OCc2ccccc2)cc1 | 27.1 | 27.2 | 88.4 | 10.5 | 26.7 | 12.2 | 28.6 | > 40 |
| CC(=O)Oc1ccc(COP(=O)(OCc2ccc(OC(C)=O)cc2)OC2C3OC4OC(C3OCc3ccccc3)C(OP(=O)(OCc3ccc(OC(C)=O)cc3)OCc3ccc(OC(C)=O)cc3)C2O4)cc1 (configuration not stated) | 98.5 | 100 | 99.7 | 38.8 | 1.37 | 0.76 | 1.53 | > 50 |
| CC(=O)Oc1ccc(COP(=O)(OCc2ccc(OC(C)=O)cc2)OC2C3OCOC2C(OP(=O)(OCc2ccc(OC(C)=O)cc2)OCc2ccc(OC(C)=O)cc2)C(OP(=O)(OCc2ccc(OC(C)=O)cc2)OCc2ccc(OC(C)=O)cc2)C3OCc2ccccc2)cc1 (configuration not stated) | 94 | 94.3 | 94.4 | 2.5 | 4.27 | 1.08 | 1.68 | > 20 |
| CC(=O)Oc1ccc(COP(=O)(OCc2ccc(OC(C)=O)cc2)O[C@@H]2[C@@H](OCc3ccccc3)[C@@H](OCc3ccccc3)[C@@H](OP(=O)(OCc3ccc(OC(C)=O)cc3)OCc3ccc(OC(C)=O)cc3)[C@H](OP(=O)(OCc3ccc(OC(C)=O)cc3)OCc3ccc(OC(C)=O)cc3)[C@H]2OCc2ccccc2)cc1 | 7.8 | 80 | 21.3 | 9.2 | – | – | – | – |
| CC(=O)Oc1ccc(COP(=O)(OCc2ccc(OC(C)=O)cc2)O[C@@H]2[C@@H](OP(=O)(OCc3ccc(OC(C)=O)cc3)OCc3ccc(OC(C)=O)cc3)[C@H](OCc3ccccc3)[C@@H](OCc3ccccc3)[C@H](OCc3ccccc3)[C@@H]2OP(=O)(OCc2ccc(OC(C)=O)cc2)OCc2ccc(OC(C)=O)cc2)cc1 | 34.9 | 68.5 | 52.8 | 55.3 | 3.17 | > 20 | 3.28 | > 20 |
| CC(=O)Oc1ccc(COP(=O)(OCc2ccc(OC(C)=O)cc2)OC2C3OC4OC(C3OCc3ccccc3)C(OCc3ccccc3)C2O4)cc1 (configuration not stated) | 88.9 | 100 | 95.8 | 20.1 | 6.75 | 1.26 | 2.77 | 45.4 |
| CC(=O)Oc1ccc(COP(=O)(OCc2ccc(OC(C)=O)cc2)OC2C3OCOC2C(OCc2ccccc2)C(OP(=O)(OCc2ccc(OC(C)=O)cc2)OCc2ccc(OC(C)=O)cc2)C3OCc2ccccc2)cc1 (configuration not stated) | 43.7 | 100 | 99.4 | 48 | 5.55 | 0.95 | 2.37 | 23.2 |
| C#CCO[C@@H]1[C@@H](OCc2ccccc2)[C@H](OP(=O)(OCc2ccc(OC(C)=O)cc2)OCc2ccc(OC(C)=O)cc2)[C@H](OCc2ccccc2)[C@H](OP(=O)(OCc2ccc(OC(C)=O)cc2)OCc2ccc(OC(C)=O)cc2)[C@H]1OCc1ccccc1 | 9.9 | 100 | 8.7 | 38.6 | – | – | – | – |
| CC(=O)Oc1ccc(COP(=O)(OCc2ccc(OC(C)=O)cc2)O[C@@H]2[C@@H](OCc3ccccc3)[C@H](OCc3ccccc3)[C@@H](OP(=O)(OCc3ccc(OC(C)=O)cc3)OCc3ccc(OC(C)=O)cc3)[C@@H](OP(=O)(OCc3ccc(OC(C)=O)cc3)OCc3ccc(OC(C)=O)cc3)[C@H]2OCc2ccccc2)cc1 | 9.1 | -1.2 | -11 | 5.1 | – | – | – | – |
| CC(=O)Oc1ccc(COP(=O)(OCc2ccc(OC(C)=O)cc2)O[C@@H]2[C@H](OCc3ccccc3)[C@H](OCc3ccccc3)[C@@H](OP(=O)(OCc3ccc(OC(C)=O)cc3)OCc3ccc(OC(C)=O)cc3)[C@H](OP(=O)(OCc3ccc(OC(C)=O)cc3)OCc3ccc(OC(C)=O)cc3)[C@H]2OCc2ccccc2)cc1 | 6.4 | 84.5 | 11 | 37.4 | – | – | – | – |
| CC(=O)Oc1ccc(COP(=O)(OCc2ccc(OC(C)=O)cc2)O[C@H]2[C@H](OCc3ccccc3)[C@@H](OCc3ccccc3)[C@@H](OP(=O)(OCc3ccc(OC(C)=O)cc3)OCc3ccc(OC(C)=O)cc3)[C@@H](OP(=O)(OCc3ccc(OC(C)=O)cc3)OCc3ccc(OC(C)=O)cc3)[C@@H]2OCc2ccccc2)cc1 | -1.2 | -6.2 | -2.1 | 15.6 | – | – | – | – |
| CC(=O)Oc1ccc(COP(=O)(OCc2ccc(OC(C)=O)cc2)OC2C3OC4OC(C3OCc3ccccc3)C(O[Si](C)(C)C(C)(C)C)C2O4)cc1 (configuration not stated) | 100 | 100 | 84.3 | 100 | 9.51 | 1.35 | 2.35 | 38.1 |
| CC(=O)Oc1ccc(COP(=O)(OCc2ccc(OC(C)=O)cc2)O[C@@H]2[C@@H](OCc3ccccc3)[C@H](OCc3ccccc3)[C@@H](OCc3ccccc3)[C@H](OCc3ccccc3)[C@@H]2OP(=O)(OCc2ccc(OC(C)=O)cc2)OCc2ccc(OC(C)=O)cc2)cc1 | 14.9 | 15.8 | -17.2 | 42.3 | – | – | – | – |
| CC(=O)Oc1ccc(COP(=O)(OCc2ccc(OC(C)=O)cc2)OC2C(OCc3ccccc3)C3OCOC(C3OCc3ccccc3)C2OCc2ccccc2)cc1 (configuration not stated) | 75.4 | 98.1 | 12.4 | 48.9 | 8.15 | 1.52 | 1.58 | 18.9 |
| CC(=O)Oc1ccc(COP(=O)(OCc2ccc(OC(C)=O)cc2)O[C@H]2[C@H](OCc3ccccc3)[C@@H](OP(=O)(OCc3ccc(OC(C)=O)cc3)OCc3ccc(OC(C)=O)cc3)[C@H](OCc3ccccc3)[C@@H](OP(=O)(OCc3ccc(OC(C)=O)cc3)OCc3ccc(OC(C)=O)cc3)[C@H]2OCc2ccccc2)cc1 | 12.8 | 69.3 | -22.3 | 34.9 | – | – | – | – |
| CC(=O)Oc1ccc(COP(=O)(OCc2ccc(OC(C)=O)cc2)OC2C3OC4OC2C(OP(=O)(OCc2ccc(OC(C)=O)cc2)OCc2ccc(OC(C)=O)cc2)C(O4)C3OP(=O)(OCc2ccc(OC(C)=O)cc2)OCc2ccc(OC(C)=O)cc2)cc1 (configuration not stated) | 85.8 | 94.2 | 92.4 | -2.9 | 7.09 | 1.41 | 1.89 | > 20 |
| CC(=O)Oc1ccc(COP(=O)(OCc2ccc(OC(C)=O)cc2)O[C@H]2[C@H](OP(=O)(OCc3ccc(OC(C)=O)cc3)OCc3ccc(OC(C)=O)cc3)[C@@H](OCc3ccccc3)[C@H](OCc3ccccc3)[C@H](OCc3ccccc3)[C@@H]2OP(=O)(OCc2ccc(OC(C)=O)cc2)OCc2ccc(OC(C)=O)cc2)cc1 | 4.7 | 49.5 | 19.2 | 45.1 | – | – | – | – |
